From ChEMBL document CHEMBL3822395, “2-Aryl-3-(2-morpholinoethyl)thiazolidin-4-ones: Synthesis, anti-inflammatory in vivo, cytotoxicity in vitro and molecular docking studies” (Eur J Med Chem, 2016)
Calls of active or inactive are those of the source. The rule behind the calls is not given here.

How the values were obtained:
Mus musculus [1] = test: Antiinflammatory activity in BALB/c mouse assessed as inhibition of croton oil-induced ear edema at 33 mg/kg administered topically on ear measured at 6 hrs; type: functional; details: topical
Outline: (§1)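 Male BALB/c mice (25-35 g, mean 30 g), 3 per group. Ear edema induced with croton oil 2 μg/ear in acetone. Compounds were dosed at 33, 100, 166 and 333 mg/Kg, with indomethacin 33 mg/Kg as positive control. At 6 h a 6 mm ear punch was weighed and compared with untreated ears (edema index). Inhibition % = 100 × (1 − Vt/Vc) versus the control group.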

Mus musculus [2] = test: Antiinflammatory activity in BALB/c mouse ear assessed as inhibition of croton oil-induced heat in ear up to 333 mg/kg administered topically on ear measured at 6 hrs relative to control; type: functional, organism-based
Outline: (§2)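 Male BALB/c mice, 3 per group, dosed at 33–333 mg/Kg. Ears were checked at 6 h for heat, redness and swelling against a croton oil-induced control (2 μg/ear in acetone).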

[3] = Cytotoxicity against African green monkey Vero cells assessed as cell viability at 62.5 ug/ml by MTT assay; type: cell-based; details: chlorocebus sabaeus, read-out: Activity
Outline: (§3)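 Vero cells were seeded at 2×10^6 cells mL⁻¹ in E-MEM with 10% FBS and antibiotics, then left to attach for 24 h and 48 h before treatment. Dilutions were 62.5–1000 µg/mL in E-MEM. After a PBS wash, cells got MTT 1 mg/mL for 4 h at 37 °C in the dark. Formazan was dissolved in DMSO and read at 540 nm. Viability % = AT/AC × 100. Three independent experiments.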

[4] = Cytotoxicity against African green monkey Vero cells assessed as cell viability at 1000 ug/ml by MTT assay; type: cell-based; details: chlorocebus sabaeus, read-out: Activity; outline: as §3
[5] = Cytotoxicity against African green monkey Vero cells assessed as cell viability at 125 ug/ml by MTT assay; type: cell-based; details: chlorocebus sabaeus, read-out: Activity; outline: as §3
Mus musculus [6] = test: Antiinflammatory activity in BALB/c mouse ear assessed as inhibition of croton oil-induced ear redness up to 333 mg/kg administered topically on ear measured at 6 hrs relative to control; type: functional, organism-based; outline: as §2
[7] = Cytotoxicity against African green monkey Vero cells assessed as cell viability at 500 ug/ml by MTT assay; type: cell-based; details: chlorocebus sabaeus, read-out: Activity; outline: as §3
[8] = Cytotoxicity against African green monkey Vero cells assessed as cell viability at 250 ug/ml by MTT assay; type: cell-based; details: chlorocebus sabaeus, read-out: Activity; outline: as §3
Mus musculus [9] = test: Antiinflammatory activity in BALB/c mouse assessed as inhibition of croton oil-induced ear edema at 166 mg/kg administered topically on ear measured at 6 hrs; type: functional; details: topical; outline: as §1
Mus musculus [10] = test: Antiinflammatory activity in BALB/c mouse ear assessed as inhibition of croton oil-induced ear swelling up to 333 mg/kg administered topically on ear measured at 6 hrs relative to control; type: functional, organism-based; outline: as §2

| Structure (SMILES) | inhibition in vivo at 33 mg/kg (Mus musculus [1]) [%] | inhibition (Mus musculus [2]) | viability at 62.5 ug/ml [3] [%] | viability at 1000 ug/ml [4] [%] | viability at 125 ug/ml [5] [%] | inhibition (Mus musculus [6]) | viability at 500 ug/ml [7] [%] | viability at 250 ug/ml [8] [%] | inhibition in vivo at 166 mg/kg (Mus musculus [9]) [%] | inhibition (Mus musculus [10]) |
| --- | --- | --- | --- | --- | --- | --- | --- | --- | --- | --- |
| COc1ccc2c(c1)c(CC(=O)O)c(C)n2C(=O)c1ccc(Cl)cc1 [INDOMETHACIN] | 58 |  |  |  |  |  |  |  |  |  |
| O=C1CSC(c2ccc(F)cc2)N1CCN1CCOCC1 (centres undefined) |  | Active | 100 | 89 | 100 | Active | 91 | 100 | 39 | Active |
| O=C1CSC(c2ccccc2[N+](=O)[O-])N1CCN1CCOCC1 (centres undefined) |  | Active | 98 | 83 | 98 | Active | 91 | 98 | 50 | Active |
| O=C1CSC(c2ccc(Cl)cc2)N1CCN1CCOCC1 (centres undefined) |  | Active | 87 | 74 | 87 | Active | 76 | 87 | 44 | Active |
| COc1ccc(C2SCC(=O)N2CCN2CCOCC2)cc1 (centres undefined) |  | Active | 100 | 89 | 100 | Active | 90 | 100 | 54 | Active |
| Cc1ccc(C2SCC(=O)N2CCN2CCOCC2)cc1 (centres undefined) |  | Active | 87 | 73 | 87 | Active | 76 | 80 | 42 | Active |
| O=C1CSC(c2cccc([N+](=O)[O-])c2)N1CCN1CCOCC1 (centres undefined) |  | Active | 100 | 92 | 100 | Active | 92 | 100 | 48 | Active |
| O=C1CSC(c2ccc(O)cc2)N1CCN1CCOCC1 (centres undefined) |  | Active | 83 | 73 | 83 | Active | 79 | 83 | 45 | Active |
